Results on five molecules are retold here after ChEMBL document CHEMBL5331144, “Design, Synthesis, and Biological Evaluation of 2-Hydroxy-4-phenylthiophene-3-carbonitrile as PD-L1 Antagonist and Its Comparison to Available Small Molecular PD-L1 Inhibitors” (J Med Chem, 2023).

Each structure is given as a SMILES string. Active and inactive are the calls of the source. The rule behind the calls is not given here.

The target in series [1] is Programmed cell death protein 1/Programmed cell death 1 ligand 1 (Homo sapiens) (UniProt Q15116+Q9NZQ7). Briefly: Inhibition of human PD-1/PD-L1 interaction assessed as induction of PD-L1 dimerization at 1:1 molar ratio by 1H-15N HMQC NMR analysis. The class given is protein-complex assay. An outline of the steps: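 Recombinant human PD-L1 (residues 18–134), expressed in E. coli BL21(DE3), refolded and purified by SEC in PBS pH 7.4. 1D and 2D NMR spectra recorded for apo protein and with ligand at 1:1 molar ratio.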

A further series deals with Jurkat. Briefly: Cytotoxicity against human Jurkat T cells overexpressing PD-1 with luciferase reporter under the control of NFAT promoter at higher concentration incubated for 48 hrs by redox dye mix based analysis. Format: toxicity, cell-based. An outline of the steps: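 Jurkat PD-1 effector cells (PD-1 overexpressing, luciferase reporter under NFAT promoter), 5000 cells/well, grown in RPMI 1640 with 10% FBS and 2 mM L-glutamine. Exposed 48 h to increasing compound concentrations, with DMSO held constant; DMSO alone as control. Values are mean ± SD of at least three independent experiments.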
A general note: In a reporter assay the amount or activity of a reporter protein is the signal.

Series [2] can be described thus: Ex vivo biodistribution in formalin fixed paraffin embedded tumor of human ES2 cells expressing PD-L1 by immunohistochemistry staining based analysis relative to control. Format: ADME, Neoplasm. The following applies: es-2. The procedure, abridged: (§1)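 FFPE xenograft tumours (ES2 or H358, PD-L1+/– knockout pairs) cut to 4 μm, deparaffinized at 60 °C with xylene, rehydrated, citrate pH 6.0 heat retrieval. Autoradiography: 30 min incubation with freshly formulated 18F-tracer at 0.2 MBq/mL, washed with cold PBS and water, dried, phosphor-plate exposure and quantification. Adjacent sections stained by IHC with anti-PD-L1 (5 μg/mL, clone 28-8, 60 min), DAB, hematoxylin counterstain.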

Series [3] can be described thus: Ex vivo drug localization in peripheral part of formalin fixed paraffin embedded tumor of human NCI-H358 cells expressing PD-L1 by immunohistochemistry staining based analysis. The class given is ADME, tissue-based, Neoplasm. An outline of the steps:
as §1

Series [4] can be described thus: Ex vivo biodistribution in snap-frozen human tonsils overexpressing PD-L1 by autoradiography. Format: ADME, Tonsil. The procedure, abridged: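 Snap-frozen human tonsil sections, 10 min cold acetone, then 30 min incubation with freshly formulated 18F-tracer at 0.2 MBq/mL. Washed twice with cold PBS and once with water, dried, exposed to phosphor plates and quantified by phosphor imaging.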

Series [5] in a line: Ex vivo biodistribution in formalin fixed paraffin embedded tumor of human NCI-H358 cells expressing PD-L1 by immunohistochemistry staining based analysis relative to control. The class given is ADME, Neoplasm. The procedure, abridged:
as §1

Regarding `Cc1c(COc2cc(OCc3cccc(C#N)c3)c(CN3C[C@H](O)C[C@@H]3C(=O)O)cc2Cl)cccc1-c1ccc2c(c1)OCCO2`, in series [1], the inhibition result was “Active”. For the same molecule, the Activity result with Jurkat is “Toxic”.

On to `N#Cc1c(-c2ccc(F)cc2)csc1OCc1ccc(CN)cc1`, for which, in series [1], the inhibition entry is “Active”. Also, the Activity result in the series on Jurkat is reported as “Toxic”.

Regarding `Cc1c(COc2cc(OCc3cccc(C#N)c3)c(CN3C[C@@H](F)C[C@@H]3C(=O)O)cc2Cl)cccc1-c1ccc2c(c1)OCCO2`, the Activity result in the series on Jurkat is listed as “Toxic”.

As to `N#Cc1c(-c2ccc([18F])cc2)csc1OCc1ccc(CN)cc1`, the Drug uptake entry is reported as “Not Active” in series [2], “Active” in series [3], “Active” in series [4] and 40% in series [5].

For `Cc1c(COc2cc(OCc3cccc(C#N)c3)c(CN3C[C@@H]([18F])C[C@@H]3C(=O)O)cc2Cl)cccc1-c1ccc2c(c1)OCCO2`, the Drug uptake result is “Active” in series [3], “Active” in series [4] and 40% in series [5].
